From ChEMBL document CHEMBL4513216, “Probing the Open Global Health Chemical Diversity Library for Multistage-Active Starting Points for Next-Generation Antimalarials” (ACS Infect Dis, 2020)

test: Toxicity liver stage against HepG2, at 10uM; format: cell-based; design: test concentration 10 uM, cell line HepG2-A16-CD81EGFP; conditions: human, HepG2-A16-CD81EGFP cells; read-out: INHIBITION
Procedure, shortened: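 Uninfected HepG2-A16-CD81EGFP cells, 3 × 10^3 per well, 1536-well, plated on prespotted compound at 10 μM final, parasite-free screening media added to match infected plates; puromycin 10 μM positive, DMSO 0.5% negative; run in parallel with 48 h PbLuc assay at 37 °C, 5% CO2; viability by CellTiter-Glo luminescence, normalized to controls.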

| SMILES | cytotoxicity at 10 µM |
| --- | --- |
| Cc1nn(C)c(N2CCCN(C)CC2)c1CNC(=O)CCC(C)C | -1.08% |
| CC(C)Nc1cccc(CNC(=O)N2CCCC2)c1 | 1.98% |
| CCOc1ccc(C(=O)N2CCCS2(=O)=O)cc1OC | -7.42% |
| CCN1CCN(C(=O)C2CCOC2)c2ccccc21 (configuration not stated) | 2.54% |
| Cc1ccccc1CN(C)C(=O)CN1CCOC(Cn2cncn2)C1 (configuration not stated) | -1.07% |
| COc1ccc(Oc2ncccc2C(F)(F)F)cc1CN1CCCC1 | 4.22% |
| CC(C)N1CCCCC1c1cc(CO)[nH]n1 (configuration not stated) | 4.61% |
| O=C(CC1CSc2nccc(=O)n21)NCc1cc(-c2ccco2)on1 (configuration not stated) | -11.3% |
| Cn1nc(C2CCCN(Cc3cc(F)cc(F)c3)C2)c2nccnc21 (configuration not stated) | -16.3% |
| COCCN1C[C@H]2[C@@H](C1)N(C(=O)c1cccc(OC)c1)CC[C@H]2OC | 3.56% |
| CCc1nc(N2CCN(c3ncccn3)CC2)c2cnn(C)c2n1 | -1.04% |
| O=c1cc2c(nn1CN1CCC(c3ccccc3)CC1)CCC2 | -8.49% |
| CCC(=O)NCC1(O)CCC(C(C)(C)C)CC1 (configuration not stated) | 5.81% |
| Cc1nccc(N2C[C@@H](CN3CCCC3)[C@@H](CO)C2)n1 | -3% |
| CN(C)Cc1nnc(C2CCCN(c3cc(C(F)(F)F)ccn3)C2)n1C (configuration not stated) | -11.9% |
| N#Cc1c[nH]c(C(=O)N(Cc2ccc(O)cc2)CC2CC2)c1 | 11.5% |
| Cc1noc(NCc2cc(F)ccc2F)n1 | -4.86% |
| COc1cc(CCC(=O)N2CCC(c3cc4ncc(C)nc4[nH]3)C2)on1 (configuration not stated) | 1.92% |
| CC(C)c1nnc2sc(CC3CCS(=O)(=O)CC3)nn12 | 4.62% |
| CCOc1cc(CNC(=O)c2cnn(CC)c2C(F)(F)F)ccn1 | 16.8% |
| Cc1cccc(-c2[nH]ncc2CNCC2CCN(CC(C)O)CC2)c1 (configuration not stated) | -10.1% |
| O=C(c1ccco1)N1CC[C@H]2[C@H]1CC(=O)N2c1cccnc1 | -95.8% |
| O=C(Nc1cccn(CC(F)(F)F)c1=O)c1ccc(F)cc1 | 14.3% |

| SMILES | cytotoxicity at 10 µM |
| --- | --- |
| O=C(NCCOCCO)[C@@]12CNC[C@@H]1CN(C1CCCC1)C2 | -16.4% |
| COc1ccc(C)cc1C(=O)NC(CC(=O)O)c1cccs1 (configuration not stated) | -16.3% |
| COCc1ncn2c1CN(C(=O)c1ccco1)CC2 | 9.32% |
| Cc1ccc(C(=O)Nc2cn[nH]c2)cn1 | -6.1% |
| O=C(NCC(=O)N1CCCC1Cc1cccc(F)c1)c1ccccn1 (configuration not stated) | -8.51% |
| O=C(NC[C@]1(O)CCN(Cc2ccccc2F)C[C@H]1O)c1c[nH]cn1 | 4.41% |
| Cc1n[nH]c(C)c1CNCC(O)c1ccc(F)c(F)c1 (configuration not stated) | 4.32% |
| CCc1[nH]ncc1C(=O)N1CCCC(n2cc(C)cn2)C1 (configuration not stated) | -11.4% |
| COc1ccc2c(c1)CC(C1CCOCC1)N(C(=O)c1ccnn1C)C2 (configuration not stated) | -0.516% |
| CCc1nnc2n1CCN(C(=O)c1cc(C)n(-c3ccccc3)c1C)C2 | -8.7% |
| CCc1ccc(O)c(C(=O)N2CCN(CC(=O)N(C)C)CC2)c1 | 2.8% |
| CCc1ccc(CN2CCN(Cc3ncc[nH]3)[C@H]3CS(=O)(=O)C[C@H]32)nc1 | -0.235% |
| Cc1ccc(CC(=O)N2CCc3nnc(N(C)C)cc3C2)s1 | -9.01% |
| COc1c(C)cnc(CN(C)C(=O)c2cccnc2N(C)C)c1C | -12.3% |
| Cc1csc(N2CCN(CC(=O)N3CCNC3=O)CC2C)n1 (configuration not stated) | -12.4% |
| CCc1nc2ccccc2n1C(CC)C(=O)N(C)Cc1nc(C)c[nH]1 (configuration not stated) | -2.53% |
| OC1(CNc2ccccc2)CCNCC1 | -1.9% |
| Cc1nc(NC2CCCC2)cc(C2CCN2c2ncccn2)n1 (configuration not stated) | -0.943% |
| O=C(c1ccn(-c2ccccc2)n1)N1CCCC(n2cccn2)C1 (configuration not stated) | -10.8% |
| O=C(c1cccc2[nH]ccc12)N1CCC2(CCOC2)C1 (configuration not stated) | -151% |
| Cc1cc(C2CCN(S(=O)(=O)c3cn(C)cn3)CC2)ccn1 | -32.6% |
| O=C(NCc1ccco1)C1CCCN1Cc1nc(-c2ccco2)no1 (configuration not stated) | -6.46% |
| Cn1ccnc1CN1C[C@@H](CN2CCC(CO)CC2)[C@@H](CO)C1 | -15.5% |

| SMILES | cytotoxicity at 10 µM |
| --- | --- |
| CCC(CO)N(Cc1cccs1)C(=O)Cc1ccc(O)cc1 (configuration not stated) | 6.57% |
| Cc1ccc(Cl)cc1N1CCC(CNC(=O)CCn2ccnn2)C1 (configuration not stated) | -5.72% |
| CN1CCOCC2(CCN(Cc3ccc[nH]3)CC2)C1 | 0.442% |
| CNC(=O)NCC(=O)Nc1ccccc1N1CCc2ccccc21 | 2.46% |
| CCC(C(=O)N1CCCN(CCN(C)C)CC1)N1CCCC1=O (configuration not stated) | 4.38% |
| CC(C)N(CCNc1nc(C2CCCC2)nc2c1cnn2C)C(C)C | 5.29% |
| COc1cccc(CC(=O)N2CCC(O)(C(F)(F)F)C2)c1 (configuration not stated) | 1.16% |
| CCCNC(=O)c1c(-n2cnnn2)sc2c1CCC2 | 4.05% |
| Cc1cc(C)n(CCN(C)c2ccc(-c3nc(C4CC4)no3)cn2)n1 | 6.08% |
| Cc1nn(C)c2c(=O)n(Cc3ccc(F)cc3)nnc12 | 3.41% |
| Cc1nnc(NC(=O)CN2CCc3nn(C)c(=O)cc3C2)s1 | -6.18% |
| Cc1csc(C2CCCN(C(=O)c3cccc4c3OCO4)C2)n1 (configuration not stated) | -4.11% |
| CCOCC1CN(Cc2cnn(C)c2)Cc2ncn(C)c21 (configuration not stated) | -79.2% |
| c1ccc(-c2n[nH]c(CCNc3nnc(C4CCC4)o3)n2)cc1 | 0.677% |
| CCN(Cc1nnsc1Cl)C(C)c1ccc(C#N)cc1 (configuration not stated) | 18.9% |
| O=C(CCCc1ccccn1)N1CCSC2(CCCCC2)C1 | -3.71% |
| O=C(CCc1cccnc1)N1CCC(c2cnccn2)CC1 | -10.4% |
| Cc1ccc(O[C@@H]2C[C@H]3CN(C(=O)c4cccnc4)CCN3C2)cc1 | 1.06% |
| CC(=O)NCC(=O)N1CC[C@H](OCC2CC2)[C@@H]1Cc1cccnc1 | -1.99% |
| CCN1CCN(C(=O)c2cc(-c3cccn3C)n[nH]2)[C@H]2CS(=O)(=O)C[C@H]21 | -12.5% |
| CC(C)CCNC(=O)C(c1cccc(F)c1)N(C)C (configuration not stated) | -5.77% |
| O=C(CCNc1ncccn1)NCCc1ccc(Cl)s1 | -3.91% |
| CN(Cc1cc(C(C)(C)C)n[nH]1)C(=O)CCC(=O)NC1CCCC1 | -2.12% |

| SMILES | cytotoxicity at 10 µM |
| --- | --- |
| CC(C)CC(=O)NCCn1nc(C2CCNC2)c2cccnc21 (configuration not stated) | -25% |
| Cc1nc(CN2CCc3nn(C(C)C)c(=O)cc3C2)oc1C | -7.52% |
| Clc1snnc1CN1CCCC(Cn2cncn2)C1 (configuration not stated) | -7.67% |
| CCN(C)c1ncc2c(c1C(=O)O)CCN(C1CCOC1)C2 (configuration not stated) | 11.5% |
| Cc1nc(NC(=O)NCCCN2CCC(C(N)=O)CC2)sc1C | 0.902% |
| O=S(=O)(c1ccc(Cl)cc1)N1CCc2nc(C3CCNCC3)ncc2C1 | -17.3% |
| Cc1cccc(OCCNC(=O)C(C)S(=O)(=O)C2CCCC2)c1 (configuration not stated) | 6.72% |
| Cc1cccc(-c2nc(C)nn2CN2CCC3(CC2)OCCO3)c1 | -13.8% |
| CN1CC(c2ccccc2)CC2(CCN(C(=O)c3cccnn3)CC2)C1 (configuration not stated) | -8.92% |
| CN(CCOc1ccccc1Cl)S(=O)(=O)N1CCOCC1 | -3.51% |
| Cc1csc(N2CCCN(Cc3ccn(C)c(=O)c3)CC2)n1 | 12.8% |
| CC(NCC(=O)N(C)C1CC1)c1ccc(S(C)(=O)=O)c(F)c1 (configuration not stated) | 6.27% |
| O=C(Cc1ccc2c(c1)OCCO2)NCc1ccc(-n2cncn2)nc1 | -20.5% |
| Cc1cc(NC(=O)CN2CCCC2Cn2nc(C)nc2C)on1 (configuration not stated) | -3.31% |
| Cc1nc(C2(NCC(=O)NC(=O)Nc3ccccc3)CCCCC2)no1 | 30.4% |
| Nc1ncc(C(=O)N2CCN(c3nccs3)CC2)cc1Cl | -3.78% |
| Cn1c2ncccc2c(=O)n1CC(=O)Nc1ccc(F)c(F)c1 | 16.5% |
| CN(Cc1cccnc1)[C@@H]1CN(Cc2cnn(C)c2)[C@@H]2CCCO[C@H]12 | -2.1% |
| CCNc1cc2c(nn1)CCN(C(=O)c1ccoc1)C2 | -6.9% |
| CC(C)c1nn(C)c(N2CCOCC2)c1CN[C@H](C)CO | -7.67% |
| COc1cc2nc(C)n(CC(=O)NCCCO)c(=O)c2cc1OC | -0.869% |
| Cn1nnc2c1C(COCC1CC1)CN(C(=O)Cc1ccccn1)C2 (configuration not stated) | 13.5% |
| CSCCCN(CCN1CCOCC1)Cc1ccco1 | 8.05% |

| SMILES | cytotoxicity at 10 µM |
| --- | --- |
| CNC(=O)C1CN(C)CCN(C(=O)CCn2nnc3ccccc32)C1 (configuration not stated) | 2.71% |
| CSc1ccccc1C(=O)NCc1cc2n(n1)CCCN(CC(C)C)C2 | 3.05% |
| CCN1CCCN(C(=O)c2cnc(OC(C)C)c(Cl)c2)CC1 | -14.4% |
| Cc1ccc2nc(C)cc(C(=O)NC(C)c3nnn[nH]3)c2c1 (configuration not stated) | 7.8% |
| c1ncn(CC2CCCCN2Cc2csc(C3CCCC3)n2)n1 (configuration not stated) | -6.44% |
| CC(=O)N1CCc2nnc(C3CCCN3CC3CCCCC3)n2CC1 (configuration not stated) | -1.54% |
| CCCc1n[nH]c(C2CN(CCn3cccn3)CCO2)n1 (configuration not stated) | -11.3% |
| CCn1cnnc1CNC(=O)c1ccc(Br)cc1F | -18.2% |
| COC(=O)N1CCC(c2nnc(Cn3ccnc3)n2C)CC1 | -110% |
| COCC(=O)N1CCN(C)CC(Cc2cc(N(C)C)ncn2)C1 (configuration not stated) | -1.79% |
| CC(C)OC(=O)N1CCC(Cc2ccc(C(=O)O)cc2)C1 (configuration not stated) | 3.38% |
| O=C(c1ccccn1)N1C[C@@H](OCc2cccnc2)[C@H]2OCCC[C@@H]21 | -0.187% |
| COc1cc(-c2nc3c([nH]2)CCCNC3=O)cc(OC)c1OC | 9.62% |
| Cc1cnccc1CCNC(=O)Nc1cnc(N(C)C)nc1 | 7.75% |
| Cc1ccccc1C1(CN)CCCCC1 | 2.29% |
| Cn1nnc2c1CCN(CC1CC1)C2COCC1CC1 (configuration not stated) | -110% |
| CS(=O)(=O)NCCC(=O)N1CCCC1c1noc(C2CC2)n1 (configuration not stated) | -10.4% |
| CN(C)C(=O)COCC1CN(Cc2ccoc2)Cc2nnn(C)c21 (configuration not stated) | 1.81% |
| NC(=O)CNC(=O)c1cc(Cn2cnc3ccccc32)[nH]n1 | -4.2% |
| Cc1nc(CNC(=O)NC(C)c2ccc3c(c2)OCCO3)cs1 (configuration not stated) | -2.61% |
